Compound activity from PubChem BioAssay.
This is a sample that favours compounds with a hit; in the whole collection about 7.6% have one here.
D1 allo mod – allosterically modulates the human D1 dopamine receptor. P21728. HEK293 D1, CRE-luciferase, dopamine EC30 potentiation; actives deviate in either direction. B-score at 10 µM. 58,000 compounds, 5.9% hits. AID 641;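 active = luminescence count or its row- and column-corrected plate score outside the 99.7% band of the plate's sample wells, on either side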
Jurkat tox 60K – cytotoxic compounds reducing Jurkat cell viability. inhibition, % at 4 µM. AID 463. 56,000 compounds, 1.2% hits. Jurkat E6.1 viability, ATP luminescence, 48 h;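 active = inhibition above the mean inhibition of all tested compounds plus 3 SD, cut at about 28% in these data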
DAT uptake mod – modulates human dopamine transporter uptake under cocaine; LLC-PK1 hDAT cells, [14C]-dopamine uptake with cocaine IC80; actives deviate in either direction; B-score at 10 µM; 110,000 compounds, 1.3% hits; AID 449768;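 active = Z score or B-score, a plate-position-corrected score, falls beyond the plate's 99.7% confidence bounds, in either direction; inactive = both scores lie inside the 99.7% bounds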
M1 antag – blocks the rat M1 muscarinic receptor response to acetylcholine; P08482; CHO-M1 cells, Fluo-4 calcium, ACh EC80 antagonist mode; stronger effect = lower value; B-score at 10 µM; 64,000 compounds, 3.4% hits; AID 628;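 active = calcium fluorescence response, raw or row-and-column corrected B-score, differing from the plate sample mean either way at a set confidence level, mostly lower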
Target sequence (P08482 whole entry, looked up): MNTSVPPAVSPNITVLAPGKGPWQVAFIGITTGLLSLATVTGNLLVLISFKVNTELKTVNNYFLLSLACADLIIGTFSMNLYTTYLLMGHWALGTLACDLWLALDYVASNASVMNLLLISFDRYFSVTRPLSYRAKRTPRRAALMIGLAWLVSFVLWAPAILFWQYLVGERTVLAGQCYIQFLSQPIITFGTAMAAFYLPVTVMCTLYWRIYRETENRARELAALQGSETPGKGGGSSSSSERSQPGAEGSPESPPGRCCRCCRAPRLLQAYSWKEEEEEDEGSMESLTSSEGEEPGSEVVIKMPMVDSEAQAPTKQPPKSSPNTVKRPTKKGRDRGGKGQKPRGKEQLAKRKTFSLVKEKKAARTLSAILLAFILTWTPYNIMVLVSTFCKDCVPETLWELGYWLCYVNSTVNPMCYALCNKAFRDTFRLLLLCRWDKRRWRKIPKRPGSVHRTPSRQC
M1 ag – activates the M1 muscarinic receptor; CHO-M1 cells, Fluo-4 calcium fluorescence, agonist mode; stronger effect = higher value; B-score at 10 µM; 64,000 compounds, 3% hits; AID 626;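 active = fluorescence rise, raw or as B-score row- and column-corrected plate score, outside the 99.7% band of its plate's samples, either direction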
HEK293 NFkB inh – inhibitors of the PMA/ionomycin-induced NF-kB reporter in HEK293 cells | HEK-293 NF-kB luciferase reporter, luminescence | inhibition, % at 3 µM | 62,000 compounds, 0.21% hits;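 active = inhibition above the mean of all tested compounds plus 3 SD, cut at about 40% in these data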
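Material: HEK-293 cells with stable firefly luciferase reporter driven by four HIV NF-kB elements / Also added: PMA plus ionomycin mix as NF-kB-activating stimulus / Compound dosing: 3 µM once, 0.30% DMSO / Times: 1 h pretreatment, 16 h stimulation, 37 °C / Signal: luminescence / Evaluation: per-plate % inhibition versus controls / Benchmarks: DMSO and 10 µM reference inhibitor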
M1 antag conf – confirmation of rat M1 muscarinic receptor antagonists | shares compounds with M1 antag | CHO-M1 cells, Fluo-4 calcium, ACh EC80 antagonism; stronger effect = lower value | calcium response (max-min fluorescence) at 10 µM | 1,700 compounds, 43% hits;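 active = calcium response below the same-plate mean of wells given acetylcholine alone at its 80%-effect dose, minus 3 SD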
mGluR4 antag – selectivity test for M1 antagonists: human mGluR4 receptor. fluorescence response (max-min) at 10 µM. CHO-mGluR4 calcium flux, Fluo-4 fluorescence, glutamate EC80; stronger effect = lower value. 1,700 compounds, 0.9% hits. AID 678. shares compounds with M1 antag;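 active = fluorescence response below the plate's average for near-maximal glutamate wells, less 3 SD of those wells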;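 note: raw unnormalized fluorescence span taken in the window right after glutamate addition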
Numbers stand for hits.

Results for CCC(C)Nc1nc(OCC(F)(F)F)nc(OCC(F)(F)F)n1 (stereo not drawn) ?
D1 allo mod: inactive; Jurkat tox 60K: inactive; DAT uptake mod: inactive; M1 antag: inactive; M1 ag: inactive; HEK293 NFkB inh: inactive

How did O=C(CSc1ncn[nH]1)N1CCN(c2nnc(-c3ccccc3)c3ccccc23)CC1 do in these assays?
D1 allo mod: inactive; Jurkat tox 60K: inactive; DAT uptake mod: inactive; M1 antag: -2.9; M1 ag: inactive; HEK293 NFkB inh: inactive; M1 antag conf: 497; mGluR4 antag: inactive

How did COC(=O)c1ccc(CSc2nc(C)nc3c2c(=O)n(C)c(=O)n3C)o1 do in these assays?
D1 allo mod: inactive; Jurkat tox 60K: inactive; DAT uptake mod: inactive; M1 antag: -2; M1 ag: inactive; HEK293 NFkB inh: inactive; M1 antag conf: 500; mGluR4 antag: inactive

Results for CCC(c1ccccc1)c1nc(-c2ccccn2)no1 (stereo not drawn) ?
D1 allo mod: -7.1; Jurkat tox 60K: inactive; DAT uptake mod: inactive; M1 antag: -6; M1 ag: inactive; HEK293 NFkB inh: inactive; M1 antag conf: inactive; mGluR4 antag: inactive

Results for N#CC1=C2SCN(c3ccccc3)CN2C(=O)CC1c1cccs1 (stereo not drawn) ?
D1 allo mod: inactive; Jurkat tox 60K: inactive; DAT uptake mod: inactive; M1 antag: -3.6; M1 ag: inactive; HEK293 NFkB inh: inactive; M1 antag conf: inactive; mGluR4 antag: inactive

How did CCCCn1c(=N)n(CC(O)COc2ccccc2)c2ccccc21 (stereo not drawn) do in these assays?
D1 allo mod: inactive; Jurkat tox 60K: inactive; DAT uptake mod: inactive; M1 antag: -2.34; M1 ag: inactive; HEK293 NFkB inh: inactive; M1 antag conf: inactive; mGluR4 antag: inactive

What do the screens show for `CC(=O)NC(NC(=S)Nc1ccc(N=Nc2ccccc2C)cc1C)C(Cl)(Cl)Cl` (stereo not drawn)?
DAT uptake mod: inactive

What do the screens show for `CC(C)(C)c1cc(C(=O)NCc2ccccc2)ccn1`?
D1 allo mod: inactive; Jurkat tox 60K: inactive; DAT uptake mod: inactive; M1 antag: -4.2; M1 ag: inactive; HEK293 NFkB inh: inactive; M1 antag conf: inactive; mGluR4 antag: inactive

How did CN1CCN(c2ccc(NC(=O)c3cccc(OCc4ccccc4)c3)cc2)CC1 do in these assays?
D1 allo mod: -5.9; Jurkat tox 60K: inactive; M1 antag: -5.3; M1 ag: inactive; HEK293 NFkB inh: inactive; M1 antag conf: 304; mGluR4 antag: inactive

What do the screens show for `CCCCOc1ncnc2c1[nH]c1ccc(OCC)cc12`?
DAT uptake mod: inactive

Results for CCN(CC)c1ccc(C2C(C(=O)OCCOC)=C(C)NC3=C2C(=O)CCC3)cc1 (stereo not drawn) ?
Jurkat tox 60K: inactive; DAT uptake mod: inactive; M1 antag: -10; M1 ag: inactive; HEK293 NFkB inh: inactive; M1 antag conf: 222; mGluR4 antag: inactive

Results for COC(=O)c1cccc(S(=O)(=O)N(Cc2ccco2)Cc2cc3cc(OC)ccc3[nH]c2=O)c1 ?
DAT uptake mod: inactive

How did C=C(C)C(C)(C#CCN1CCCC1)OC(C)=O (stereo not drawn) do in these assays?
D1 allo mod: inactive; Jurkat tox 60K: inactive; DAT uptake mod: inactive; M1 antag: -1.5; M1 ag: inactive; HEK293 NFkB inh: inactive; M1 antag conf: 526; mGluR4 antag: inactive

Results for O=C(NCCCCc1ccccc1)C1CC(c2cccc([N+](=O)[O-])c2)=NO1 (stereo not drawn) ?
DAT uptake mod: inactive

What do the screens show for `CCCCC(=O)NC1(C(F)(F)F)C(=O)Nc2c1c(=O)[nH]c(=O)n2Cc1ccco1` (stereo not drawn)?
D1 allo mod: inactive; Jurkat tox 60K: inactive; DAT uptake mod: inactive; M1 antag: -4.7; M1 ag: inactive; HEK293 NFkB inh: inactive; M1 antag conf: inactive; mGluR4 antag: inactive

Results for O=C(NCCN1CCOCC1)c1cc2sccc2n1Cc1ccc(Cl)cc1 ?
Jurkat tox 60K: inactive; DAT uptake mod: inactive; M1 antag: -4.5; M1 ag: inactive; HEK293 NFkB inh: inactive; M1 antag conf: 349; mGluR4 antag: inactive

What do the screens show for `Cc1n[nH]c(C)c1N1C(=O)c2cccc3c(Br)ccc(c23)C1=O`?
DAT uptake mod: inactive

What do the screens show for `CC(=O)Nc1ccc(OCC(O)Cn2nc(C)c(C(C)=O)c2C)cc1` (stereo not drawn)?
D1 allo mod: inactive; Jurkat tox 60K: inactive; DAT uptake mod: inactive; M1 antag: inactive; M1 ag: inactive; HEK293 NFkB inh: inactive

How did NCCCC[C@@H]1NC(=O)c2cc([N+](=O)[O-])cc(F)c2NCCCC[C@@H](C(N)=O)NC(=O)[C@H](CCC(N)=O)NC1=O do in these assays?
DAT uptake mod: inactive

How did CCOC(=O)C1=C(C)NC2=C(C(=O)CCC2)C1c1ccc(N(C)C)cc1 (stereo not drawn) do in these assays?
D1 allo mod: inactive; Jurkat tox 60K: inactive; DAT uptake mod: inactive; M1 antag: -4.3; M1 ag: inactive; HEK293 NFkB inh: inactive; M1 antag conf: 350; mGluR4 antag: inactive

What do the screens show for `CCCCn1nc2cc(C(=O)NCC3CC3)ccc2c1OCC`?
DAT uptake mod: inactive

What do the screens show for `CCn1c2ccccc2c2nnc(SCC(N)=O)nc21`?
DAT uptake mod: inactive

How did CCOc1ccc(NC2c3ccccc3C(=O)N2Cc2ccc3c(c2)OCO3)cc1 (stereo not drawn) do in these assays?
DAT uptake mod: inactive

What do the screens show for `CC(C)C(=O)NC(=S)Nc1ccccc1C(F)(F)F`?
DAT uptake mod: inactive

Results for O=C1CC(N2CCN(C/C=C/c3ccccc3)CC2)C(=O)N1Cc1cccs1 (stereo not drawn) ?
D1 allo mod: inactive; Jurkat tox 60K: inactive; DAT uptake mod: inactive; M1 antag: -19; M1 ag: inactive; HEK293 NFkB inh: inactive; M1 antag conf: 23; mGluR4 antag: inactive

Results for O=C(c1ccc(S(=O)(=O)N2CCCCCC2)cc1)N1CCN(c2ccccn2)CC1 ?
D1 allo mod: inactive; Jurkat tox 60K: inactive; DAT uptake mod: inactive; M1 antag: -2.1; M1 ag: inactive; HEK293 NFkB inh: inactive; M1 antag conf: 507; mGluR4 antag: inactive
